Measured values reported in ChEMBL document CHEMBL4513216, “Probing the Open Global Health Chemical Diversity Library for Multistage-Active Starting Points for Next-Generation Antimalarials” (ACS Infect Dis, 2020).

Experiment: Toxicity liver stage against HepG2, at 10uM
Type: cell-based
Design: test concentration 10 uM, cell line HepG2-A16-CD81EGFP
Settings: human, HepG2-A16-CD81EGFP cells; read-out: INHIBITION
In short: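 Uninfected HepG2-A16-CD81EGFP cells, 3 × 10^3 per well, 1536-well, plated on prespotted compound at 10 μM final, parasite-free screening media added to match infected plates; puromycin 10 μM positive, DMSO 0.5% negative; run in parallel with 48 h PbLuc assay at 37 °C, 5% CO2; viability by CellTiter-Glo luminescence, normalized to controls.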

Going from `CN(CCc1cccs1)C1CCCN(Cc2noc(C3CC3)n2)C1` (stereo not given) to `CN(Cc1noc(C2CC2)n1)C1CCN(Cc2nnc(C3CC3)o2)C1` (stereo not given), the cytotoxicity at 10 µM rises from -12.5% to -5.28%.

Compared with `Cn1ccnc1C(=O)NC[C@H]1OC[C@@H]2CCN(S(C)(=O)=O)C[C@@H]21`, `Cc1nccn1C1CCCN(C(=O)C2=NN(C)C(=O)CC2)C1` (stereo not given) is higher in cytotoxicity at 10 µM: -101% for the first, -7.49% for the second.

Compared with `CCS(=O)(=O)N1CCCn2nnc(CNC(C)=O)c2C1`, `O=C(CN1CCCC1)N1CCCC(CNS(=O)(=O)Cc2ccccc2)C1` (stereo not given) is higher in cytotoxicity at 10 µM: -113% for the first, -17.9% for the second.

First: O=C(CC1CC1)N1CCC2(CCCN(c3ncccn3)C2)CC1
Second: CC(C)CN1CCc2[nH]cnc2C12CCN(C(=O)c1cnn(C)c1)CC2
The cytotoxicity at 10 µM of the first is lower: -71% for the first, -4.68% for the second.

First: N#Cc1cccc(N2CCC(CO)(CCc3ccccc3)CC2)n1
Second: CO[C@@H]1CCN(Cc2ccoc2)C[C@@H]1Cc1ccccc1
The cytotoxicity at 10 µM of the first is lower: -48% for the first, 16.5% for the second.

Compared with `Cc1cc(NC(=O)CNCc2csc(-c3cnccn3)n2)ccc1Cl`, `CC(=O)Nc1ccc(CNC(=O)CNCc2snnc2C)cc1` is higher in cytotoxicity at 10 µM: -3.52% for the first, 8.43% for the second.

Compared with `Cc1cc(N2CCN(C(=O)Cc3ccc4c(c3)OCO4)CC2)cc(C)n1`, `Cc1noc(C)c1CCC(=O)N1CCCN(Cc2cccs2)CC1` is higher in cytotoxicity at 10 µM: -18% for the first, -3.39% for the second.

First: CC(C)(C)c1oc(C(N)=O)cc1CN1CCCCC(N)C1 (stereo not given)
Second: O=C(NCCC1CN(C2CCCC2)CCO1)c1cc(=O)[nH]c(=O)[nH]1 (stereo not given)
The cytotoxicity at 10 µM of the first is higher: 5.94% for the first, 0.0145% for the second.

First: CC(C)(Cn1cnc(-c2ccccc2)c1-c1ccco1)N1CCOCC1
Second: O=C(Nc1ccc(I)cc1C(=O)NCCN1CCOCC1)c1ccco1
The cytotoxicity at 10 µM of the first is lower: -38.8% for the first, 0.512% for the second.

Going from `CC(C)=CCN1CCN(Cc2cc(C)c(O)c(C)c2)CC1CCO` (stereo not given) to `O=C1NCCN2CCN(Cc3ccc(Cl)c(Cl)c3)CC12` (stereo not given), the cytotoxicity at 10 µM rises from -7.44% to -4.92%.

First: CC(=O)c1ccc(CN2CC(Oc3ccccc3C)C2)cc1
Second: COc1ccccc1OCc1cc(C(=O)N2CCN[C@H](C)C2)n[nH]1
The cytotoxicity at 10 µM of the first is higher: -4.73% for the first, -9.09% for the second.

First: COc1ccc(F)c(CN2CCCC(O)(CNCc3ccon3)C2=O)c1 (stereo not given)
Second: COc1cc(CNCC(C)O)cc(Cl)c1OCc1ccc(C)cc1 (stereo not given)
The cytotoxicity at 10 µM of the first is higher: 53.6% for the first, -5.23% for the second.

Compared with `CCNc1ccnc(N2CCN(Cc3ncccc3C)CC2)n1`, `Cc1csc(CN2CCC(C(=O)O)(n3ccc(-c4ccco4)n3)CC2)n1` is lower in cytotoxicity at 10 µM: -5.59% for the first, -127% for the second.

First: CN1CCN(C(=O)NCCc2ccc(F)cc2)[C@H]2CS(=O)(=O)C[C@H]21
Second: CCCN1CCN(C(=O)c2cnccn2)[C@H]2CS(=O)(=O)C[C@H]21
The cytotoxicity at 10 µM of the first is higher: 10.8% for the first, -19.8% for the second.

Compared with `N#Cc1cccc(S(=O)(=O)N2CCCCC2CCN2CCCC2)c1` (stereo not given), `CO[C@H]1CCN(S(=O)(=O)c2cccnc2)[C@@H]2CN(CC3CC3)C[C@H]12` is higher in cytotoxicity at 10 µM: -123% for the first, -73.5% for the second.

Going from `O=c1cc(C2CCNCC2)nc(Cc2cccc(Cl)c2)[nH]1` to `CCn1c(C2CCNCC2)nn(CCCc2ccccc2)c1=O`, the cytotoxicity at 10 µM rises from -0.869% to 1.4%.

Going from `CN(Cc1cc(C2CC2)[nH]n1)C(=O)c1ccccc1C1CCNC1` (stereo not given) to `Cc1cc(CN(C)C(=O)C(c2cccnc2)N2CCOCC2)n[nH]1` (stereo not given), the cytotoxicity at 10 µM falls from 1.89% to -52.7%.

Compared with `O=C(C1CC1)N1CCc2c(ncnc2NCCc2nc3c(s2)CCC3)C1`, `CCNc1ncc(C(=O)NCCc2csc(CSC)n2)cn1` is lower in cytotoxicity at 10 µM: -1.05% for the first, -5.63% for the second.

First: CCC(NC(=O)CC1CCN(C(C)C)CC1)c1cn2cccnc2n1 (stereo not given)
Second: Cc1nc(N2CCC(C(O)c3nccn3C)CC2)c2c(C)noc2n1 (stereo not given)
The cytotoxicity at 10 µM of the first is lower: -11.3% for the first, 7.54% for the second.

First: CN(C)C(=O)c1ccc2c(c1)nc(N1CC[C@H](O)C1)n2C
Second: CCN1CCO[C@@H]2CN(C(=O)c3ccc4[nH]ccc4c3)CC[C@@H]2C1
The cytotoxicity at 10 µM of the first is higher: -18.8% for the first, -116% for the second.

First: CCCN1CCC(N2CCC(Cn3cc(C4CC4)nn3)CC2)CC1
Second: CCCc1n[nH]c(C2CN(Cc3nnc(C4CC4)o3)CCO2)n1 (stereo not given)
The cytotoxicity at 10 µM of the first is higher: -1.98% for the first, -20.2% for the second.

First: O=C(c1cnc(-c2cccnc2)nc1)N1CCSCC1
Second: COc1cccc(Nc2nc(-c3ccncc3)nc3c2CNCC3)c1
The cytotoxicity at 10 µM of the first is higher: 0.431% for the first, -6.61% for the second.

Going from `CN(Cc1nc(Cc2ccccc2F)no1)CC1Cc2ccccc2O1` (stereo not given) to `OCC1CCC2(CC1)CN(Cc1ccsc1)Cc1ccccc1O2` (stereo not given), the cytotoxicity at 10 µM rises from -5.19% to -3.78%.

Compared with `Cc1nnsc1C(=O)NCc1cccnc1N(C)C`, `CCc1nnsc1C(=O)N1CCOC(c2nc(C)n[nH]2)C1` (stereo not given) is higher in cytotoxicity at 10 µM: -12.2% for the first, -6.45% for the second.

First: O=C(NCC(F)F)c1ccc(S(=O)(=O)NCCc2ccncc2)cc1
Second: CCCC(=O)Nc1ccc2c(c1)C1(CCOCC1)CN2CCOC
The cytotoxicity at 10 µM of the first is higher: -7.88% for the first, -104% for the second.

Going from `CCC(O)Cn1cc(C2=CCN(Cc3cc(O)nc(C)n3)CC2)cn1` (stereo not given) to `Cc1nc(CNCC2CN(C)CCO2)cs1` (stereo not given), the cytotoxicity at 10 µM rises from -9.2% to -9.16%.

Going from `c1ccc2sc(N3CCC4(CCCN4Cc4ncc[nH]4)CC3)nc2c1` to `CN1CCC2(COCc3cnc(N4CCOCC4)nc32)C1` (stereo not given), the cytotoxicity at 10 µM falls from 9.3% to -6.13%.

`COCC1CN(C(=O)c2ccoc2)Cc2cnn(CC3CCOCC3)c21` (stereo not given) showed a cytotoxicity at 10 µM of 2.77%.
